Consider 16 molecules from ChEMBL document CHEMBL4196056, “Zirconium catalyzed synthesis of 2-arylidene Indan-1,3-diones and evaluation of their inhibitory activity against NS2B-NS3 WNV protease” (Eur J Med Chem, 2018).

A word on the inhibition: it is how much of the control response was suppressed. What is called CC50 is the concentration at which the toxic effect on the cells reaches its halfway point. As a reminder, the EC50 is the midpoint of the concentration-response curve. The term Ki denotes the equilibrium dissociation constant of an inhibitor or competing ligand from its target. In general, IC50 refers to the concentration that gives 50% inhibition.

Active and inactive are the calls of the source. No cut-off for these calls is given here.

The subject of data set [1] is West Nile virus. Nature of the data set: Inhibition of recombinant West Nile virus NS2B-NS3 protease at 16 umol/L using pERTKR-AMC as substrate preincubated for 30 mins followed by substrate addition by fluorescence assay. In outline:
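Single-point screen of purified, pre-activated recombinant WNV NS2B-NS3 at 1 ng µL-1 final, in 50 mmol L-1 Tris with 30% glycerol, pH 9.5, and 1% DMSO final. Enzyme and compound (16 µmol L-1 final) were held 30 min at 21-22 °C before pERTKR-AMC was added. Fluorescence (ex 360/em 460 nm) was read continuously, with buffer/DMSO as negative control. Triplicate wells in three independent experiments; one-way ANOVA.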

Data set [2] is described as follows: Selectivity index, ratio of CC50 for African green monkey Vero cells to EC50 for Dengue virus 4 infected in African green monkey Vero cells. Format: toxicity. The following applies: Vero cells infected with Dengue virus 4, read-out: Ratio CC50/EC50. In outline:
(§1)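 Selectivity index calculated as CC50 from the 24 h Vero MTT assay divided by EC50 from the virucidal plaque-reduction assay for each DENV serotype.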

A short description of data set [3]: Cytotoxicity against African green monkey Vero cells after 24 hrs by MTT assay. Format: cell-based. The following applies: chlorocebus sabaeus. A digest of the protocol: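 Vero cells (5 x 10^4/well) were exposed for 24 h at 37 °C to eight concentrations (4-1000 µmol L-1) in MEM with 2% FBS and 1% DMSO. MTT was added for 4 h, formazan was dissolved in DMSO, and absorbance was read at 550 nm. CC50 was derived by curve fitting.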
For orientation: Tetrazolium assays rely on reduction of a dye to a coloured formazan, in cell work by metabolically active cells.

Data set [4] is described as follows: Selectivity index, ratio of CC50 for African green monkey Vero cells to EC50 for Dengue virus 1 infected in African green monkey Vero cells. Type of data set: toxicity. The following applies: Vero cells infected with Dengue virus 1, read-out: Ratio CC50/EC50. In outline:
as §1

For a further data set, the system named is dengue virus type 4. The data set is described as follows: Antiviral activity against Dengue virus 4 infected in African green monkey Vero cells assessed as decrease in viral infection preincubated for 1 hr followed by cell addition and subsequent incubation for 1 hr and measured after 5 to 6 days by crystal violet staining-based assay. Type of data set: functional, organism-based. In outline: (§2)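 Virucidal plaque-reduction format. Virus suspension (50-100 PFU) was mixed 1:1 with compound at 3, 6, 12, 25, 50 or 100 µmol L-1 and held 1 h at 37 °C. The mixture went onto Vero monolayers (8 x 10^5 cells/well) for 1 h adsorption with shaking, then a 3% CMC overlay in 2x DMEM with 2% FBS for 5-6 days. Cells were formaldehyde-fixed and crystal violet-stained, plaques were counted, and EC50 came from nonlinear regression.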

The next data set deals with dengue virus type 1. Nature of the data set: Antiviral activity against Dengue virus 1 infected in African green monkey Vero cells assessed as decrease in viral infection preincubated for 1 hr followed by cell addition and subsequent incubation for 1 hr and measured after 5 to 6 days by crystal violet staining-based assay. Type of data set: functional, organism-based. A digest of the protocol:
as §2

The nature of data set [5]: Non-competitive inhibition of recombinant West Nile virus NS2B-NS3 protease using pERTKR-AMC as substrate preincubated for 30 mins followed by substrate addition by Lineweaver-Burk plot analysis. A digest of the protocol:
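Kinetic series with WNV protease at 37.04 nmol L-1 (1 ng µL-1), inhibitor at 2, 4 and 8 µmol L-1, and pERTKR-AMC at five levels ([…] as printed). Fluorescence was read every 30 s in triplicate wells, and velocities (RFU/min) were computed for each substrate/inhibitor pair. Ki came from nonlinear enzyme-kinetics regression.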

Data set [6] deals with West Nile virus. Nature of the data set: (§3) Inhibition of recombinant West Nile virus NS2B-NS3 protease using pERTKR-AMC as substrate preincubated for 30 mins followed by substrate addition by fluorescence assay. In outline: (§4)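 Same protease format (1 ng µL-1 enzyme, Tris/30% glycerol pH 9.5, 30 min preincubation at 21-22 °C, pERTKR-AMC, ex 360/em 460 nm). Eight inhibitor concentrations spanning 66-0.5 µmol L-1 were tested, with reads every 30 s for 5 min. Triplicate wells in three independent experiments; IC50 from four-parameter nonlinear regression (Hill slope).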

The nature of data set [7]: as §3. A digest of the protocol: as §4
Another data set concerns dengue virus type 2. The data set is described as follows: Antiviral activity against Dengue virus 2 infected in African green monkey Vero cells assessed as decrease in viral infection preincubated for 1 hr followed by cell addition and subsequent incubation for 1 hr and measured after 5 to 6 days by crystal violet staining-based assay. Type of data set: functional, organism-based. A digest of the protocol: as §2

A further data set deals with dengue virus type 3. Nature of the data set: Antiviral activity against Dengue virus 3 infected in African green monkey Vero cells assessed as decrease in viral infection preincubated for 1 hr followed by cell addition and subsequent incubation for 1 hr and measured after 5 to 6 days by crystal violet staining-based assay. Type of data set: functional, organism-based. In outline:
as §2

Data set [8] is described as follows: Selectivity index, ratio of CC50 for African green monkey Vero cells to EC50 for Dengue virus 3 infected in African green monkey Vero cells. Type of data set: toxicity. The following applies: Vero cells infected with Dengue virus 3, read-out: Ratio CC50/EC50. In outline:
as §1

A short description of data set [9]: Selectivity index, ratio of CC50 for African green monkey Vero cells to EC50 for Dengue virus 2 infected in African green monkey Vero cells. Type of data set: toxicity. The following applies: Vero cells infected with Dengue virus 2, read-out: Ratio CC50/EC50. A digest of the protocol: as §1

Turning to `COc1cc(C=C2C(=O)c3ccccc3C2=O)cc(OC)c1O`, the inhibition entry in the data set with West Nile virus [1] is “Active”.

In the case of `COc1ccc(C=C2C(=O)c3ccccc3C2=O)cc1O`, the inhibition entry with West Nile virus [1] is “Active”.

Consider `O=C1C(=Cc2ccc(O)cc2)C(=O)c2ccccc21`, for which the selectivity ratio came out at 2 in [2], 2 in data set [4], 4 in data set [8] and 2 in data set [9]. Also, the inhibition is 41% in the data set with West Nile virus [1] and “Dose-dependent effect” in the data set with West Nile virus [6]. The molecule further displayed a CC50 at 24 h in data set [3] of 89.7 µM. For the same molecule, the EC50 with dengue virus type 4 is 55.9 µM; in the data set on dengue virus type 1, 46.6 µM; in the data set on dengue virus type 2, 39.2 µM; in the data set on dengue virus type 3, 21 µM. Further, the Ki in data set [5] came to 12.3 µM. Moreover, in data set [7], the IC50 came out at 11 µM.

For the molecule `O=C1C(=Cc2ccc(Br)cc2)C(=O)c2ccccc21`, the inhibition entry with West Nile virus [1] is “inactive”.

For the molecule `COc1ccc(C=C2C(=O)c3ccccc3C2=O)cc1OC`, in the data set on West Nile virus [1], the inhibition entry is “inactive”.

For `COc1cc(C=C2C(=O)c3ccccc3C2=O)cc(OC)c1OC`, the inhibition result in the data set on West Nile virus [1] was “inactive”.

For `O=C1C(=Cc2ccc([N+](=O)[O-])cc2)C(=O)c2ccccc21`, in the data set on West Nile virus [1], the inhibition result is “inactive”.

As to `O=C1C(=Cc2ccc(O)c(O)c2)C(=O)c2ccccc21`, the selectivity ratio in data set [2] was 9; in [4], 34; in data set [8], 147; in data set [9] it was 13. Besides, the inhibition with West Nile virus [1] is 100%; with West Nile virus [6], “Dose-dependent effect”. Further, the CC50 at 24 h in data set [3] is 268 µM. Further, the EC50 was found to be 29.9 µM in the data set with dengue virus type 4, 7.97 µM in the data set with dengue virus type 1, 20.4 µM in the data set with dengue virus type 2 and 1.82 µM in the data set with dengue virus type 3. Moreover, the Ki in data set [5] was determined as 1.25 µM. Also, the IC50 in [7] came to 3 µM.

`COc1cc(C=C2C(=O)c3ccccc3C2=O)ccc1O`: the inhibition result in the data set with West Nile virus [1] was “Active”.

With `O=C1C(=Cc2ccccc2)C(=O)c2ccccc21`, the inhibition entry in the data set with West Nile virus [1] is “inactive”.

`O=C1C(=Cc2ccc(F)cc2)C(=O)c2ccccc21`: in the data set with West Nile virus [1], the inhibition result was “inactive”.

In the case of `COc1ccc(C=C2C(=O)c3ccccc3C2=O)cc1`, in the data set with West Nile virus [1], the inhibition result is “inactive”.

Turning to `N#Cc1ccc(C=C2C(=O)c3ccccc3C2=O)cc1`, in the data set on West Nile virus [1], the inhibition result was “inactive”.

As for `CN(C)c1ccc(C=C2C(=O)c3ccccc3C2=O)cc1`, in the data set on West Nile virus [1], the inhibition entry is “inactive”.

Consider `O=C1C(=Cc2ccco2)C(=O)c2ccccc21`, for which, in the data set with West Nile virus [1], the inhibition result was “inactive”.

Consider `O=C1C(=Cc2ccc3c(c2)OCO3)C(=O)c2ccccc21`, for which the inhibition result in the data set on West Nile virus [1] is “inactive”.
